In PMC2909692 (Nuclear medicine and biology, 2010):
Values joined by “and” are separate entries in the source; they are usually repeats but may differ in a detail not shown here. Equal values may be shown once. Read-outs that look alike come from different tables or passages of the source.

Legend:
[1] = molecular target: dopamine transporter (DAT) (Rattus norvegicus, UniProt P23977); assay: quantitative in vitro autoradiography with [125I]IPT on rat brain sections; format: binding
Outline: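 Brains from lesioned rats were frozen in OCT, and 20 μm coronal cryosections were desiccated 2 hrs at 4 °C, then stored at −70 °C. Sections were preincubated 20 min at room temperature in 50 mM Na2HPO4/0.32 M sucrose pH 7.4, then incubated 2 hrs with [125I]IPT (13-19 Bq/μL). Rinses: cold buffer 2 × 30 min, then cold water. Film exposure was 24 hrs with 125I homogenate standards (0.04-1.48 kBq/mg). Change = ((R−CB)−(L−CB))/(R−CB)×100, averaged over sections.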

SERT [2] = molecular target: T1, SERT (Rattus norvegicus, UniProt P31652); assay: regional brain biodistribution of [18F]FPBM in PCA-treated and control rats; format: in vivo; details: 60 min, n = 6
T1 sequence (P31652 whole entry): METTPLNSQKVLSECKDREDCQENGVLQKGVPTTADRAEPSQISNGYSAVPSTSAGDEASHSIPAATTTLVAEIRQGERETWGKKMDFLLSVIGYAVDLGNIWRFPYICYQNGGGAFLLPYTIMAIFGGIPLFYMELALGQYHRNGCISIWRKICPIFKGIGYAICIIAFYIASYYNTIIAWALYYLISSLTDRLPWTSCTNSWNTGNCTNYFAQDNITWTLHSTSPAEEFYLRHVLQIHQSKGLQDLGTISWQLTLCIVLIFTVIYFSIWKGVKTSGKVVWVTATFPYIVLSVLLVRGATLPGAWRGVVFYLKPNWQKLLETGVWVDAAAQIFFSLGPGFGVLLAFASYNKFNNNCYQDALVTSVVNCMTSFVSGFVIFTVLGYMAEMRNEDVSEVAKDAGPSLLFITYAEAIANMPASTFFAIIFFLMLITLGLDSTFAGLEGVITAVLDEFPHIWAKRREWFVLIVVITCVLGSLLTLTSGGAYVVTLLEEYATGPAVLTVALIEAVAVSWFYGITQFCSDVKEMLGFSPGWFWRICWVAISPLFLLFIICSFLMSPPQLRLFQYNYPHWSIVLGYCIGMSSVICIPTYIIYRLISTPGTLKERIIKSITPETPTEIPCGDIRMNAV
Outline: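 Male Sprague Dawley rats (12, split into two groups) received PCA 5 mg/kg i.p. or saline daily for 2 consecutive days. Six days later they were given [18F]FPBM i.v. and killed under isoflurane 60 min post-injection. Radioactivity distribution was measured in brain regions only, not peripheral organs.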

[3] = normal rats, ref [23]-[25], cited from earlier work
SERT [4] = molecular target: T1, SERT; format: in vivo
Outline: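 Rats under 1.5-2.5% isoflurane were scanned on a Philips Mosaic animal PET after tail-vein [18F]FPBM (37-51 MBq lesioned; 43-57 MBq normal controls). Dynamic acquisition ran 4 hrs: 5-min frames for 2 hrs, then 15-min frames. Lesioned rats were apomorphine-screened (0.05 mg/kg s.c.) and rescanned 7-20 days later. ROI time-activity points were summed per region; left-striatum change = ((R−CB)−(L−CB))/(R−CB)×100.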

[5] = molecular target: serotonin transporter (SERT); details: read-out: Ki (affinity); in vitro binding assays; ref [23]-[25]; cited from earlier work
SERT [6] = molecular target: T1, SERT; assay: quantitative in vitro autoradiography with [18F]FPBM on rat brain sections; format: binding; details: n = 3
Outline: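 Coronal 20 μm cryostat sections from left-lesioned (6-OHDA) male Sprague Dawley rat brains were preincubated for 20 min at room temperature in 50 mM Tris/120 mM NaCl, pH 7.4, then dried. They were incubated for 1 hr at room temperature in that buffer containing [18F]FPBM (166-178 Bq/μL), rinsed cold 2 × 45 min, and exposed to film for 24 hrs with calibration standards. % change = ((R − cerebellum) − (L − cerebellum))/(R − cerebellum) × 100, averaged over rostral-striatum sections.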

VMAT2 = VMAT2 (Rattus norvegicus, UniProt Q01827); assay: small animal PET imaging with [18F]AV-133 in 6-OHDA unilateral lesioned rats; format: in vivo
VMAT2, sequence (Q01827 whole entry): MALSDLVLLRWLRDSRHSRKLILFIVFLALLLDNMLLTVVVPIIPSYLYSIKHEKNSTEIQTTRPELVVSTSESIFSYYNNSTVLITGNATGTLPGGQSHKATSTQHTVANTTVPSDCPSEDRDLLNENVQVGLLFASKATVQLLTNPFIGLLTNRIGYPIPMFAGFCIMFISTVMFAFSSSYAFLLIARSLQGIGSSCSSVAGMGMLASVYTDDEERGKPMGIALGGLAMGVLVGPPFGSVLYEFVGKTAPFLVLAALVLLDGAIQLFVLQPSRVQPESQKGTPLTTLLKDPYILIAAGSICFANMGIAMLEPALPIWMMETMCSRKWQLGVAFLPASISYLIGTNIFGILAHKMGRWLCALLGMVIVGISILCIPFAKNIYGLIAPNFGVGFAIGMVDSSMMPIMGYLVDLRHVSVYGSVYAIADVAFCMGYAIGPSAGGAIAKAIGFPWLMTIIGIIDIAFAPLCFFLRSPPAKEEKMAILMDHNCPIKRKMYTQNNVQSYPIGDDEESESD
Outline: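 Male Sprague Dawley rats with a unilateral left 6-OHDA lesion passed an apomorphine rotation check (0.05 mg/kg s.c., day 21). Under 1.5-2.5% isoflurane, each received [18F]AV-133 (50-57 MBq) by tail vein and was imaged dynamically for 4 hrs (5 min frames, then 15 min frames). ROI analysis on reconstructed images gave % change = ((R striatum − cerebellum) − (L striatum − cerebellum))/(R striatum − cerebellum) × 100.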

dopamine transporter (DAT), sequence (P23977 whole entry): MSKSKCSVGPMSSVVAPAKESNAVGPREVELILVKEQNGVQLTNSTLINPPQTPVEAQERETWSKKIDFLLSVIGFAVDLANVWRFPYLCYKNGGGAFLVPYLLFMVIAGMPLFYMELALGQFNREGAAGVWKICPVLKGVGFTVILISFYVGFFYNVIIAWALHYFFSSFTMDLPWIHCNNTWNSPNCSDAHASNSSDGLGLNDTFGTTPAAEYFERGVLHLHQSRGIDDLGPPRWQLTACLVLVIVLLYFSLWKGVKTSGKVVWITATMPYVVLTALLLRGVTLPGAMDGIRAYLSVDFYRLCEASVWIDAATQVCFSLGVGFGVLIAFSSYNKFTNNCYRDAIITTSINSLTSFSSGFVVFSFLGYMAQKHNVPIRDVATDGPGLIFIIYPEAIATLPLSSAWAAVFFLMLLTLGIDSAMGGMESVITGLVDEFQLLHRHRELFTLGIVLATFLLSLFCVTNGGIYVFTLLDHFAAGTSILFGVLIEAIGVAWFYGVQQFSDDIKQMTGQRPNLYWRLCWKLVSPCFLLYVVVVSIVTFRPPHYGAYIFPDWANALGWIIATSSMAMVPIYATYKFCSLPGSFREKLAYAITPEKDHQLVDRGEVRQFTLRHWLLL

With `COC(=O)C1C(c2ccc(Cl)cc2)CC2CCC1N2CC=C[125I]` (stereo not drawn) [[^125I]IPT, N-(3′-[^125I]-iodopropen-2′-yl)-2-beta-carbomethoxy-3-beta-(4-chlorophenyl) tropane] the “percent change in binding in the left striatum (in vitro autoradiography)” value (shortened to “percent change in binding”) ([1]; 6-OHDA lesioned rat #1) was −66%, the “percent change in binding” value ([1]; 6-OHDA lesioned rat #2) was −56% and the “percent change in binding” value ([1]; 6-OHDA lesioned rat #3) was −81%.

With `CN(C)Cc1cc(OCCC[18F])ccc1Sc1ccccc1N` [[^18F]FPBM, 2-(2′-((dimethylamino)methyl)-4′-(3-[^18F]-fluoropropoxy)phenylthio)benzenamine] the “ratio vs. CB ± SD, cerebellum” value (SERT [2]; PCA-treated rats) was 1.00 ± 0.34, the “ratio vs. CB ± SD, cortex” value (SERT [2]; PCA-treated rats) was 1.93 ± 0.58 and the “ratio vs. CB ± SD, hippocampus” value (SERT [2]; PCA-treated rats) was 2.29 ± 0.56. The “ratio vs. CB ± SD, hypothalamus” value (SERT [2]; PCA-treated rats) was 3.87 ± 0.88, the “ratio vs. CB ± SD, remainder” value (SERT [2]; PCA-treated rats) was 2.27 ± 0.53 and the “ratio vs. CB ± SD, striatum” value (SERT [2]; PCA-treated rats) was 2.90 ± 1.00. For the same compound, the “ratio vs. CB ± SD, cerebellum” value (SERT [2]; control rats) was 1.00 ± 0.33, the “ratio vs. CB ± SD, cortex” value (SERT [2]; control rats) was 3.39 ± 1.28 and the “ratio vs. CB ± SD, hippocampus” value (SERT [2]; control rats) was 3.09 ± 1.10. The “ratio vs. CB ± SD, hypothalamus” value (SERT [2]; control rats) was 4.61 ± 1.44, the “ratio vs. CB ± SD, remainder” value (SERT [2]; control rats) was 3.12 ± 1.12 and the “ratio vs. CB ± SD, striatum” value (SERT [2]; control rats) was 3.70 ± 1.21. The brain uptake ([3]; 2 min post-injection) was 0.99 % dose/g, the “target to non-target ratio” value ([3]; 120 min post-injection) was 7.7 and the “percent binding change in the left striatum (PET), individual scans” value (shortened to “percent binding change … individual scans”) (SERT [4]; 6-OHDA lesioned rat #1, 10 days between scans) was −12% and −10%. For the same compound, the “average percent binding change in the left striatum (PET)” value (shortened to “average percent binding change”) (SERT [4]; 6-OHDA lesioned rat #1, n = 2 scans) was −11%, the “percent binding change … individual scans” value (SERT [4]; 6-OHDA lesioned rat #2, 20 days between scans) was −1% and −7% and the “average percent binding change” value (SERT [4]; 6-OHDA lesioned rat #2, n = 2 scans) was −4%. For the same compound, the “percent binding change … individual scans” value (SERT [4]; 6-OHDA lesioned rat #3, 7 days between scans) was −42% and −44%, the “average percent binding change” value (SERT [4]; 6-OHDA lesioned rat #3, n = 2 scans) was −43% and the “percent binding change in the left striatum (PET), individual rats” value (SERT [4]; normal control rats, individual values) was “+4.5% and −3.5%”. For the same compound, the “average percent binding change” value (SERT [4]; normal control rats, n = 2 separate rats, left vs right striatum) was “+0.5%”, the Ki [5] was 0.38 nM and the “averaged percent binding reduction of the left rostral striatum brain sections (in vitro autoradiography)” value (from here on “averaged percent binding reduction”) (SERT [6]; 6-OHDA lesioned rat #1, rostral striatum sections) was −5.9%. The “averaged percent binding reduction” value (SERT [6]; 6-OHDA lesioned rat #2, rostral striatum sections) was “+2.3%” and the “averaged percent binding reduction” value (SERT [6]; 6-OHDA lesioned rat #3, rostral striatum sections) was −37.3%.

With `COc1cc2c(cc1OCCCF)CCN1CC(CC(C)C)C(O)CC21` (single isomer, unassigned; (+)) [[^18F]AV-133, (+)-2-Hydroxy-3-isobutyl-9-(3-fluoropropoxy)-10-methoxy-1,2,3,4,6,7-hexahydro-11bH-benzo[a]quinolizine] the “percent binding change in the left striatum (PET)” value (VMAT2; 6-OHDA lesioned rat #1, n = 1) was −87%, the “percent binding change in the left striatum (PET)” value (VMAT2; 6-OHDA lesioned rat #2, n = 1) was −72% and the “percent binding change in the left striatum (PET)” value (VMAT2; 6-OHDA lesioned rat #3, n = 1) was −91%.
